The list is not random: actives were taken first. Their share in the collection is about 2%.
A1 inh – inhibitors of the anti-apoptotic protein A1, read as caspase activation. caspase activation, % (test concentration not listed). AID 2462. 330,000 compounds, 0.066% hits. MEF A1-2A-BIM cells, Caspase-Glo 3/7 luminescence, 3 h; percent of clofoctol response, vehicle zero;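 active means over half of replicate activation scores above 10%, or exactly half above 10 with the replicate mean above 10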
MC4R barr agon – human MC4R agonism via beta-arrestin; 360,000 compounds, 0.98% hits; P32245; activation, % at 8.9 µM; U2OS MC4R beta-arrestin complementation, luminescence; percent of melanotan II response, DMSO zero;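 active means activation above a per-plate cutoff, the mean activation of sample wells on that plate plus 3 SD, cut at about 8% in these data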
Target sequence (P32245 whole entry, looked up): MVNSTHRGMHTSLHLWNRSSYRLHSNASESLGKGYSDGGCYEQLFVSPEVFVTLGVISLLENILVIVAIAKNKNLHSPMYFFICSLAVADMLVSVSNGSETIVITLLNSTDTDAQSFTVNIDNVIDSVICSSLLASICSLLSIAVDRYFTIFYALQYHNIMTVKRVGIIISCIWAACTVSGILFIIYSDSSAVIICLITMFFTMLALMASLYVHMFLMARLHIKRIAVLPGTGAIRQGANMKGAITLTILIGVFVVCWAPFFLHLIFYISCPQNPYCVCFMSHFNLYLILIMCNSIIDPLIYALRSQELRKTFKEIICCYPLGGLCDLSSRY
MC4R antagonist – human MC4R antagonism in cAMP assay. P32245. MC4R-expressing cells, MTII-stimulated cAMP, LANCE TR-FRET. inhibition, % at 6.5 µM. 360,000 compounds, 0.48% hits. AID 540295;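 active means inhibition above its plate's cutoff, the mean of tested wells on that plate plus 3 SD, cut at about 29% in these data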;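 further: 0% = Melanotan II alone and 100% = Melanotan II plus saturating MCL0020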
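System: U2OS cells stably expressing human melanocortin 4 receptor (MC4R). Reagent: Melanotan II challenge after compound preincubation. Doses: 6.5 µM. Times: 30-min compound, 1-h challenge, 1-h detection, room temperature. Measured by: TR-FRET with Eu-cAMP and labeled anti-cAMP, 671 nm. Replicates: singlicate.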
UPR CHOP act – activators of apoptotic arm of unfolded protein response (CHOP); AID 449763; 330,000 compounds, 0.34% hits; activation, % at 10 µM; CHO-CHOP luciferase reporter, UPR activation, luminescence; percent of tunicamycin response over DMSO baseline;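 active means at 10 µM dose, activation of 40% or more, normalized to positive control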;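 further: 100% = tunicamycin at 10 µg/mL and 0% = DMSO alone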
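Test system: CHO CHOP reporter cells. Input: 500 CHO-CHOP cells per well. Medium: F12 with 10% FBS. Technique: luciferase luminescence. Measure: percent activation relative to tunicamycin control. Dosing: 10 µM compound, 0.5% DMSO. Timing: 16-18 h cell attachment, then 6 h compound exposure, 37 °C.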
XBP1 UPR activ – adaptive UPR (XBP1) activation. CHO-XBP1 luciferase reporter, IRE1-XBP1 UPR activation, luminescence; percent of tunicamycin response, DMSO as zero. activation, % at 20 µM. 330,000 compounds, 0.33% hits;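 active means versus positive control, 20 µM dose yields 30% or more activation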;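 further: 100% = tunicamycin at 10 µg/mL and 0% = DMSO only wells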
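Assay system: IRE1-XBP1 luciferase reporter CHO line. Input: 1000 cells/well. Buffer or medium: F12 with 10% serum. Doses: 20 µM, 1% DMSO. Times: overnight seeding at 37 °C, 6 h compound treatment at 37 °C. Technique: Steady-Glo luciferase glow luminescence, 10 min after reagent addition.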
MC4R barr ag – human MC4R beta-arrestin agonism confirmation; activation, % at 8.9 µM; shares compounds with MC4R barr agon; AID 602192; 2,400 compounds, 31% hits; U2OS MC4R beta-arrestin recruitment, luminescence; scaled DMSO 0%, Melanotan II 100%;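 active means mean activation across replicates above the hit cutoff set in the earlier primary screen, cut at about 8% in these data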
MOR-DOR barr ag – OPRM1-OPRD1 heterodimer agonism counter-screen; shares compounds with MC4R barr agon; U2OS PathHunter beta-arrestin, beta-gal luminescence; percent of deltorphin B response, DMSO zero; activation, % at 9.2 µM; 2,400 compounds, 5.8% hits; AID 602194;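 active means mean activation across replicates exceeds the hit threshold derived in the earlier primary screen, cut at about 18% in these data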;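 further: 100% = deltorphin B at 0.9 µM final and 0% = DMSO alone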
Starred values were filed as active, the others as inactive; . = no result given.

SMILES	A1 inh	MC4R barr agon	MC4R antagonist	UPR CHOP act	XBP1 UPR activ	MC4R barr ag	MOR-DOR barr ag
COc1cc(C(=O)OCC(=O)NCc2ccc(F)cc2)cc(NC(=O)c2cccs2)c1OC	1	9.7*	-2	-1	2	2	4
O=CNc1cc(-c2ccsc2)cn2c(-c3ccccc3)cnc12	.	32*	-5	.	.	35*	6
COc1ccccc1Nc1nc(NCc2ccco2)nc(N)c1[N+](=O)[O-]	0	8	-8	1	4	.	.
CN(C)C(CNC(=O)c1cccc(S(=O)(=O)N2CCN(c3ccc(F)cc3)CC2)c1)c1ccccc1 (centres undefined)	.	5	4	.	.	.	.
CC(/C=N/NC(=O)c1ccc(Br)cc1)=C\c1ccccc1	-1	28*	1	0	1	1	8
CN1OC[C@@H]2CN(Cc3cc(Cl)cc(Cl)c3)[C@H](c3cccc(-c4ccc(C#N)cc4)c3)C[C@@H]21	.	-1	6	.	.	.	.
Clc1cccc(-c2cc3nc(NCCOc4ccccc4)ccn3n2)c1	.	11*	2	.	.	2	4
COC(=O)c1ccc(C(=O)Nc2nc3cc(N)c(C)cc3s2)cc1	0	11*	-1	0	2	0	2
COc1ccc(/C=C/C(=O)Oc2ccc(/C=N/NC(=O)c3ccccc3)cc2)cc1OC	1	23*	5	14	11	-2	22*
COc1ccc(C(=O)NC2CCSc3ccccc32)cc1 (centres undefined)	-2	0	-2	0	2	.	.
COc1cc(OC)nc(Nc2nc(C(N)Cc3ccc(Cl)cc3)cs2)n1 (centres undefined)	.	21*	-1	.	.	7	11
CCOc1cc(/C=N/Nc2nc(C)cc(=O)[nH]2)ccc1O	0	-2	-7	0	-2	.	.
Cc1ccc2nc(NC(=O)c3cc(-c4ccco4)nc4ccccc34)sc2c1	-3	23*	3	1	-3	13*	3
COc1ccc(/C(N)=N/OC(=O)c2cccc([N+](=O)[O-])c2C)cc1OC	0	-2	0	5	7	.	.
CCOC(=O)C1=C(c2ccccc2)NC(=O)NC1c1ccc(OC)cc1 (centres undefined)	0	-2	19	1	0	.	.
NC(Cc1ccc(C(F)(F)F)cc1)c1csc(NC(=O)Nc2ccccc2)n1 (centres undefined)	.	19*	1	.	.	19*	13
Cc1cc(OCC(=O)Nc2ccncc2)ccc1Cl	-1	0	4	1	-3	.	.
COc1cc(NC(=O)COC(=O)CNS(=O)(=O)c2ccc(F)c(F)c2F)cc(OC)c1	1	1	12	0	-1	.	.
O=C(NC(=S)Nc1ccc(S(=O)(=O)N2CCCCC2)cc1)c1cccs1	-1	13*	-1	-1	1	-4	2
COC(=O)C[C@H]1C[C@H]2c3cc(NS(=O)(=O)c4cccc(OC)c4)ccc3O[C@H]2[C@@H](CO)O1	.	-2	-1	.	.	.	.
O=C(c1cc(-c2ccc(O)cc2)on1)N1CCN(c2ccc(F)cc2)CC1	0	11*	11	2	1	-1	6
S=C(Nc1ccc(Cl)c(Cl)c1)N1CCN(c2ccccn2)CC1	0	15*	27	0	-2	2	7
O=C(Nc1ccc(OCc2ccccc2)cc1)c1cccc([N+](=O)[O-])c1	-5	10*	6	9	2	1	12
CCOC(=O)c1c(C)[nH]c(C(=O)COC(=O)c2cc(C)oc2C)c1C	0	19*	-9	0	-1	9.9*	5
Nc1ccn(C2OC(COC(=O)C34CC5CC(CC(C5)C3)C4)C(O)C2O)c(=O)n1 (centres undefined)	.	-1	0	.	.	.	.
SMILES	A1 inh	MC4R barr agon	MC4R antagonist	UPR CHOP act	XBP1 UPR activ	MC4R barr ag	MOR-DOR barr ag
COC(=O)c1ccc(CNC(=O)COC(=O)/C=C/c2cccc(OC)c2)cc1	.	0	1	.	.	.	.
COc1ccccc1OCC(=O)Nc1cccc(-c2nc3ccccc3o2)c1	-2	15*	9	3	0	5	3
CC(C)(CNC(=O)c1cccc(S(=O)(=O)N2CCCCC2)c1)N1CCOCC1	.	0	4	.	.	.	.
Cc1c(P(=S)(c2ccccc2)c2ccccc2)[n+]2ccccc2n1C/C=C/c1ccccc1	.	15*	15	.	.	6	37*
O=C(NC1CCCCC1)C(c1cccs1)N(C(=O)C(F)(F)F)c1ccccc1 (centres undefined)	1	27*	4	1	-2	5	7
CCOc1ccc(C(=O)OCC(=O)Nc2ccc(SC(F)F)cc2)cc1OCC	-1	19*	2	-1	-1	3	5
OC(c1cc(F)cc(Cl)c1)c1ncc(-c2ccc(Cl)cc2)[nH]1 (centres undefined)	.	9.8*	-1	.	.	2	7
COc1cccc(-c2cnc3c(NC(C)=O)cc(-c4ccsc4)cn23)c1	.	37*	25	.	.	42*	3
NC(=O)c1c(NC(=O)C2COc3ccccc3O2)sc2c1CCN(Cc1ccccc1)C2 (centres undefined)	0	14*	21	7	2	1	5
COCCn1c(SCC(=O)Nc2ccc(NC(=O)c3ccco3)c(OC)c2)nc2ccccc2c1=O	1	27*	-4	-1	3	8	16
COc1ccc2nc(Cl)c(/C=N/Nc3ccccn3)cc2c1	-1	39*	2	3	2	1	5
CCCC(=O)N1CCC1(C)C(=O)Nc1ccc(OC(F)F)cc1 (centres undefined)	.	0	6	.	.	.	.
Cc1cccc(-c2noc(-c3csc([C@@H]4C[C@H](O)[C@@H](CO)O4)n3)n2)c1	.	-2	1	.	.	.	.
O=C(Nc1ccc2c(c1)C(=O)c1ccccc1-2)c1ccccc1	.	-1	-5	.	.	.	.
CC(C)(C)c1ccc(CC(=O)N2CCC2(C)C(=O)O)cc1 (centres undefined)	.	-2	3	.	.	.	.
COc1ccc(CCn2c(C)cc(C(=O)CSc3nnnn3-c3ccccc3)c2C)cc1OC	-1	17*	0	-2	-4	8	4
O=c1[nH]c(CSc2nc(-c3ccc(F)cc3)cs2)nc2ccccc12	1	9.6*	-27	-2	-1	2	4
COCC(=O)Nc1sc2c(c1C(=O)OC)CCCC2	0	-3	-10	0	1	.	.

Screening data (PubChem)
